Assay results taken from article PMC12462367 (RSC Advances, 2025).
Values after ≈ are worked out from the molar mass of the structure shown.

Key:
B. cereus CMCC63303 = test: MIC, broth microdilution; format: cell-based
Outline: (§1)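 Broth microdilution per CLSI. Strains were grown in Mueller–Hinton broth on a shaker at 37 °C for about 5 h, then diluted to ~10^5 CFU mL−1. Test compound was serially diluted (0.05–256 μg mL−1), and plates were incubated at 37 °C for 18 h. MIC is the lowest concentration with no visible growth. Run in triplicate.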

[1] = tested on: L. monocytogenes CICC21662; test: MIC, broth microdilution; format: cell-based
Outline: as §1

E. faecalis ATCC29212 = test: MIC, broth microdilution; format: cell-based
Outline: as §1

S. aureus ATCC 29213 [2] = test: MIC, broth microdilution; format: cell-based; settings: Staphylococcus aureus, ATCC29213, read-out: Minimum inhibitory concentration (MIC), S. aureus ATCC 29213
Outline: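 Broth microdilution following CLSI guidelines. Strain grown in Mueller–Hinton broth with shaking at 37 °C for about 5 h, then diluted to ~10^5 CFU mL−1 in wells. Test compound serially diluted over 0.05–256 μg mL−1, and plates incubated 37 °C for 18 h. MIC taken as the lowest concentration with no visible growth. Run in triplicate.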

B. subtilis ATCC6633 = test: MIC, broth microdilution; format: cell-based
Outline: as §1

S. aureus MRSA2 = test: MIC, broth microdilution; format: cell-based, Staphylococcus aureus; settings: for MIC: Staphylococcus aureus, MRSA2, read-out: Minimum inhibitory concentration (MIC), S. aureus MRSA2
Outline: as §1

S. aureus LN38 = test: MIC, broth microdilution; format: cell-based, Staphylococcus aureus
Outline: as §1

[3] = tested on: IL-6 in LPS-stimulated RAW 264.7 macrophages; test: IL-6 secretion, LPS-stimulated macrophages; format: cell-based; settings: Mus musculus, RAW264.7, read-out: inhibition of IL-6 secretion
Outline: (§2)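 RAW 264.7 cells (5 × 10^4 per well) were allowed to adhere overnight in DMEM with 10% FBS. Cells were pretreated with test compound for 2 h, then stimulated with LPS (e.g., 100 ng mL−1) for 24 h at 37 °C, 5% CO2. IL-6 and IL-1β in culture supernatants were measured by ELISA. Vehicle controls (e.g., 0.1% DMSO); ≥3 biological replicates.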

[4] = tested on: IL-1β in LPS-stimulated RAW 264.7 macrophages; test: IL-1β production, LPS-stimulated macrophages; format: cell-based; settings: Mus musculus, RAW264.7, read-out: inhibition of IL-1β production
Outline: as §2

E. coli ATCC 25922 = test: MIC, broth microdilution; format: cell-based, Escherichia coli; settings: 16–24 h
Outline: as §1

S. aureus ATCC 29213 [5] = test: DNA leakage; format: cell-based, Staphylococcus aureus; settings: increasing concentrations (1 ×, 4 ×, 16 × MIC); 4 h
Outline: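 Cells were pelleted (12 000×g, 10 min, 4 °C) and the supernatant passed through a 0.22 μm filter. Extracellular DNA was measured as A260 by microvolume spectrophotometry. Vehicle controls; technical triplicates.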

[6] = tested on: TNF-α in LPS-stimulated RAW 264.7 macrophages; test: TNF-α release, LPS-stimulated macrophages; format: cell-based
S. aureus ATCC 29213 [7] = test: Membrane potential assay; format: cell-based, Staphylococcus aureus
Outline: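 S. aureus ATCC 29213 was grown overnight, brought to log phase (OD600 = 0.4), pelleted and resuspended in PBS at 10^6–10^7 CFU mL−1. Cells were exposed to test compound or 10 μM CCCP (depolarization control) for 15 min at room temperature in the dark. DiOC2(3) (BacLight kit) was then added for 30 min under the same conditions; red/green fluorescence ratio recorded. Triplicate.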

rabbit red blood cells = test: Hemolysis assay; format: cell-based
Outline: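 Test compound in PBS was mixed 1:1 with 4% defibrinated rabbit erythrocytes in PBS (final 2–256 μg mL−1) at 37 °C. Cells were pelleted (1000×g, 5 min) and supernatant absorbance read at 490 nm. Hemolysis % = (sample − PBS)/(Triton − PBS), with 1% Triton X-100 as positive and sterile PBS as negative reference. Triplicate.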

[8] = tested on: NO in LPS-stimulated RAW 264.7 macrophages; test: Nitric oxide production, LPS-stimulated macrophages; format: cell-based; settings: 128 μg mL^−1
Outline: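 Murine RAW 264.7 macrophages (5 × 10^4 per well, DMEM with 10% FBS) were allowed to adhere overnight. Cells were pretreated with test compound for 2 h, then exposed to LPS (e.g., 100 ng mL−1) for 24 h at 37 °C under 5% CO2. Nitric oxide in culture supernatants was measured with a commercial detection kit. Vehicle controls (e.g., 0.1% DMSO); ≥3 biological replicates.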

Cytotoxicity assay [9] = format: cell-based; settings: human, LO2 cells
S. aureus MRSA2 biofilm = test: Biofilm formation inhibition; format: cell-based, Staphylococcus aureus; settings: 64 μg mL^−1 (8 × MIC)
Outline: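 S. aureus MRSA2 was diluted 1:100 in TSB with 1% (w/v) glucose and incubated with test compound (256–2 μg mL−1) for 24 h at 37 °C; DMSO-matched controls. Wells were rinsed with PBS three times, air-dried, stained with 0.1% crystal violet for 15 min, destained with 95% ethanol and read at 595 nm. Inhibition % = (ODcontrol − ODsample)/ODcontrol × 100. Triplicate.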

[10] = Plasma protein binding, equilibrium dialysis; format: in vitro ADME; settings: Sprague-Dawley, rat
Outline: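 Equilibrium dialysis: bags holding 0.5 mL of blank Sprague–Dawley rat plasma were placed in 40 mL of PBS containing test compound at 30 μM. Incubation was 24 h at 37 °C with shaking at 100 rpm. Both compartments were assayed by HPLC. Binding % = (A − B)/A, where A is the total concentration inside the bag and B the free concentration in the dialysate. Nonspecific binding controls; triplicate.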

S. aureus ATCC 29213 [11] = test: Drug resistance study; format: cell-based, Staphylococcus aureus; settings: sub-MIC passage 28 days
S. aureus ATCC 29213 [12] = test: Membrane permeability assay; format: cell-based, Staphylococcus aureus; settings: 4 × MIC (32 μg mL^−1); 2 hours
S. aureus ATCC 29213 [13] = test: Time-killing kinetics; format: cell-based, Staphylococcus aureus
Cytotoxicity assay [14] = format: cell-based; settings: human, HK-2 cells
[15] = tested on: S. aureus MRSA2 mature biofilm; test: Mature biofilm eradication; format: cell-based, Staphylococcus aureus; settings: 128 μg mL^−1 (16 × MIC), 24 hours treatment
S. aureus ATCC 29213 [16] = test: Protein leakage; format: cell-based, Staphylococcus aureus; settings: increasing concentrations (1 ×, 4 ×, 16 × MIC); 4 h
Outline: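 After centrifugation (12 000×g, 10 min, 4 °C) and 0.22 μm filtration, supernatant protein was determined by BCA assay at 562 nm. Vehicle controls; technical triplicates.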

SMILES	activity against B. cereus CMCC63303 (B. cereus CMCC63303)	activity against L. monocytogenes CICC21662 [1]	activity against E. faecalis ATCC29212 (E. faecalis ATCC29212)	MIC (S. aureus ATCC 29213 [2])	activity against B. subtilis ATCC6633 (B. subtilis ATCC6633)	MIC (S. aureus MRSA2)	activity against S. aureus LN38 (S. aureus LN38)	other results
CCN(CC)c1ccc(C=O)c(O)c1 [C, 4-(diethylamino)-2-hydroxybenzaldehyde]	>256	>256	>256	> 256 µg/mL	>256	> 256 µg/mL	>256	Minimum inhibitory concentration (MIC), S. aureus MRSA2 (S. aureus MRSA2; clinically isolated methicillin-resistant S. aureus MRSA2, 16–24 h): >256 µg/mL
CCN(CC)c1ccc(C=NNC(=O)c2ccccc2)c(O)c1 [D1, N′-(4-(diethylamino)-2-hydroxybenzylidene)benzohydrazide]	–	–	–	> 256 µg/mL	–	> 256 µg/mL	–	–
CCN(CC)c1ccc(C=NNC(=O)c2ccncc2)c(O)c1 [D2, N′-(4-(diethylamino)-2-hydroxybenzylidene)isonicotinohydrazide]	–	–	–	> 256 µg/mL	–	> 256 µg/mL	–	–
CCN(CC)c1ccc(C=NNC(=O)c2ccc(C)cc2)c(O)c1 [D3, N′-(4-(diethylamino)-2-hydroxybenzylidene)-4-methylbenzohydrazide]	–	–	–	> 256 µg/mL	–	> 256 µg/mL	–	–
CCN(CC)c1ccc(C=NNC(=O)c2ccccn2)c(O)c1 [D5, N′-(4-(diethylamino)-2-hydroxybenzylidene)picolinohydrazide]	8	8	8	–	16	8 µg/mL (≈ 25.6 µM)	16	inhibition at 128 µg/mL [3]: 46%; inhibition at 128 µg/mL [4]: 39%; Minimum inhibitory concentration (MIC), E. coli ATCC 25922 (E. coli ATCC 25922): >256 µg/mL; leakage of DNA into culture medium (S. aureus ATCC 29213 [5]): dose-dependent efflux; lowest concentration at which TNF-α suppression emerges ([6]; LPS-stimulated RAW 264.7): 8 µg/mL; inhibition at 128 µg/mL ([6]; Mus musculus, RAW264.7, read-out: inhibition of TNF-α release): 40%; membrane depolarization (DiOC2(3) red/green fluorescence ratio) (S. aureus ATCC 29213 [7]): significant decrease; hemolysis at 256 μg mL^−1 (rabbit red blood cells; 256 μg mL^−1): no significant hemolysis; hemolytic activity against rabbit RBCs (rabbit red blood cells; 2 to 256 μg mL^−1, 4% rabbit RBCs, 37 °C): no hemolytic activity; reduction of nitric oxide (NO) synthesis [8]: 53%; viability at 24 h, 256 μg mL^−1 (Cytotoxicity assay [9]): > 85%; suppression of biofilm formation (S. aureus MRSA2 biofilm): > 95%; fraction unbound at 24 h, 30 μM [10]: 0.134; increase of MIC after serial passage (S. aureus ATCC 29213 [11]): 16 fold; membrane permeabilization (PI uptake) (S. aureus ATCC 29213 [12]): near-complete PI uptake; time to complete eradication of bacteria (S. aureus ATCC 29213 [13]; 8 × MIC): ≤ 10 h; eradication of bacterial colonies (S. aureus ATCC 29213 [13]; S. aureus ATCC 29213, 8 × MIC (64 μg mL^−1), within 10 hours): > 99.9%; viability at 24 h, 256 μg mL^−1 (Cytotoxicity assay [14]): > 85%; clearance of mature biofilms [15]: > 95%; leakage of proteins into culture medium (S. aureus ATCC 29213 [16]): dose-dependent efflux
CCN(CC)c1ccc(C=Nc2cc(C)ccc2O)c(O)c1 [D9, 2-((4-(diethylamino)-2-hydroxybenzylidene)amino)-4-methylphenol]	–	–	–	> 256 µg/mL	–	> 256 µg/mL	–	–
CCN(CC)c1ccc(C=Nc2cc(C)c(Br)cn2)c(O)c1 [D10, 2-(((5-bromo-4-methylpyridin-2-yl)imino)methyl)-5-(diethylamino)phenol]	–	–	–	> 256 µg/mL	–	> 256 µg/mL	–	–
CN[C@H](CC(C)C)C(=O)N[C@H]1C(=O)N[C@@H](CC(N)=O)C(=O)N[C@H]2C(=O)N[C@H]3C(=O)N[C@H](C(=O)N[C@H](C(=O)O)c4cc(O)cc(O)c4-c4cc3ccc4O)[C@H](O)c3ccc(c(Cl)c3)Oc3cc2cc(c3O[C@@H]2O[C@H](CO)[C@@H](O)[C@H](O)[C@H]2O[C@H]2C[C@](C)(N)[C@H](O)[C@H](C)O2)Oc2ccc(cc2Cl)[C@H]1O [Vancomycin]	1	1	2	1 µg/mL (≈ 0.69 µM)	1	2 µg/mL (≈ 1.38 µM)	1	–
